Assay type in all cases: functional
In test [1] the test system is Listeria monocytogenes. Nature of the test: Antimicrobial activity against Listeria monocytogenes ATCC 19111 assessed as growth inhibition rate at 5.32 mg/l after 72 hr by spectrophotometry. The settings on record: ATCC 19111, 72 h, read-out: GI. The procedure, abridged: (§1)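 L. monocytogenes was grown at 30 °C in tryptic soy broth, subcultured for 18 h, and exposed to pure volatile compounds (>95% purity). Growth was followed by Bioscreen C optical density every 24 h for 72 h against a 10% Tween 80 control.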

Test [2] deals with Vibrio parahaemolyticus. Nature of the test: Antimicrobial activity against Vibrio parahaemolyticus ATCC 33844 assessed as growth inhibition rate at 5.32 mg/l after 72 hr by spectrophotometry. Conditions: ATCC 33844, 72 h, read-out: GI.
The subject of test [3] is Escherichia coli. Nature of the test: Antimicrobial activity against Escherichia coli O157:H7 ATCC 43894 assessed as growth inhibition rate at 5.32 mg/l after 72 hr by spectrophotometry. The settings on record: O157:H7 ATCC 43894, 72 h, read-out: GI.
For test [4], the system named is Staphylococcus aureus. Nature of the test: Antimicrobial activity against Staphylococcus aureus ATCC 25923 assessed as growth inhibition rate at 5.32 mg/l after 72 hr by spectrophotometry. The settings on record: ATCC 25923, 72 h, read-out: GI.
Test [5] has as its system Salmonella typhimurium. Nature of the test: Antimicrobial activity against Salmonella enterica subsp. enterica serovar Typhimurium ATCC 14028 assessed as growth inhibition rate at 5.32 mg/l after 72 hr by spectrophotometry. The settings on record: ATCC 14028, 72 h, read-out: GI.
Test [6] has as its system Bacillus cereus. Nature of the test: Antimicrobial activity against Bacillus cereus ATCC 11778 assessed as growth inhibition rate at 5.32 mg/l after 72 hr by spectrophotometry. The settings on record: ATCC 11778, 72 h, read-out: GI. Put shortly: (§2)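 Pure volatile compounds (purity >95%; one at 90%) were tested against B. cereus ATCC 11778. The strain was grown at 30 °C in nutrient broth for 24 h, then subcultured for 18 h. Optical density was read in a Bioscreen C every 24 h for 72 h, with 10% Tween 80 as the control.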

Test [7] concerns Listeria monocytogenes. Nature of the test: Antimicrobial activity against Listeria monocytogenes ATCC 19111 assessed as growth inhibition rate at 43.2 mg/l after 72 hr by spectrophotometry. Conditions: ATCC 19111, 72 h, read-out: GI. The procedure, abridged: as §1
For test [8], the system named is Staphylococcus aureus. Nature of the test: Antimicrobial activity against Staphylococcus aureus ATCC 25923 assessed as growth inhibition rate at 43.2 mg/l after 72 hr by spectrophotometry. The settings on record: ATCC 25923, 72 h, read-out: GI.
The test system of test [9] is Vibrio parahaemolyticus. Nature of the test: Antimicrobial activity against Vibrio parahaemolyticus ATCC 33844 assessed as growth inhibition rate at 43.2 mg/l after 72 hr by spectrophotometry. Conditions: ATCC 33844, 72 h, read-out: GI.
The subject of test [10] is Escherichia coli. Nature of the test: Antimicrobial activity against Escherichia coli O157:H7 ATCC 43894 assessed as growth inhibition rate at 43.2 mg/l after 72 hr by spectrophotometry. The settings on record: O157:H7 ATCC 43894, 72 h, read-out: GI.
Test [11] concerns Salmonella typhimurium. Nature of the test: Antimicrobial activity against Salmonella enterica subsp. enterica serovar Typhimurium ATCC 14028 assessed as growth inhibition rate at 43.2 mg/l after 72 hr by spectrophotometry. The settings on record: ATCC 14028, 72 h, read-out: GI. Put shortly:
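Salmonella Typhimurium ATCC 14028 grown in nutrient broth at 30 °C, precultured 24 h, then subcultured 1:100 for 18 h before testing. Single volatile compounds (>95% pure) were added. OD was read every 24 h over 72 h in a Bioscreen C, with 10% Tween 80 as the comparison control.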

The test system of test [12] is Bacillus cereus. Nature of the test: Antimicrobial activity against Bacillus cereus ATCC 11778 assessed as growth inhibition rate at 43.2 mg/l after 72 hr by spectrophotometry. The settings on record: ATCC 11778, 72 h, read-out: GI. The procedure, abridged:
as §2

Regarding `CCCCCC(O)CC` (configuration not stated) [3-OCTANOL], the inhibition of growth at 5.32 µg/mL is 21.5% in the test on Listeria monocytogenes [1]; 70.7% with Vibrio parahaemolyticus [2]; 8.9% with Escherichia coli [3]; 52.6% in the test on Staphylococcus aureus [4]; 20.6% in the test on Salmonella typhimurium [5]; 43% with Bacillus cereus [6].

Regarding `CC/C=C\CCO` [CIS-3-HEXENOL], the inhibition of growth at 43.2 µg/mL with Listeria monocytogenes [7] is 10.3%; with Staphylococcus aureus [8] it was 21.6%; in the test on Vibrio parahaemolyticus [9] it was 73.7%; in the test on Escherichia coli [10], 41%; in the test on Salmonella typhimurium [11], 56.2%; in the test with Bacillus cereus [12], 14.3%.

Values taken from ChEMBL document CHEMBL3046951, “Volatile constituents from the leaves of Callicarpa japonica Thunb. and their antibacterial activities” (2004).
